Source: PubChem BioAssay (several laboratories)
STAT3 inh: IL-6 driven STAT3 reporter inhibitors, primary screen, U3A cells, luciferase, luminescence, MLSCN library; IL-6 STAT3-luciferase reporter; host cell line lacks STAT1; inhibition, % at 5.5 µM; 0.89% of 190,000 active; AID 862, 2007;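 active = inhibition above the mean inhibition across all screened compounds plus 3 SD, cut at about 44% in these data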;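 also: 0% = DMSO only wells and 100% = 100 µM nifuroxazide control wells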
STAT1 inh: STAT1 signaling inhibitors, primary screen, cell-based, HTS, luciferase reporter; NIH 3T3 STAT1-luciferase reporter, IFN-gamma, luminescence; inhibition, % at 5.5 µM; AID 920, 2007; 0.35% of 200,000 active;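 active = inhibition above a set limit, the mean inhibition across all tested compounds plus 3 SD, cut at about 34% in these data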;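 also: 0% = IFN-gamma with DMSO and 100% = IFN-gamma with 300 µM nifuroxazide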
FLuc inh counter: firefly luciferase enzyme inhibitors, primary screen, artefact control for luciferase-based inhibitor screens, biochemical, luminescence, ATPLite; Luciferin 4-monooxygenase (Photinus pyralis), P08659; 10 min; inhibition, % at 10 µM; 1.5% of 200,000 active; AID 1006, 2008;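 active = inhibition above about 50% when tested at 10 µM, limit read from the data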
Target sequence (P08659 whole entry, looked up): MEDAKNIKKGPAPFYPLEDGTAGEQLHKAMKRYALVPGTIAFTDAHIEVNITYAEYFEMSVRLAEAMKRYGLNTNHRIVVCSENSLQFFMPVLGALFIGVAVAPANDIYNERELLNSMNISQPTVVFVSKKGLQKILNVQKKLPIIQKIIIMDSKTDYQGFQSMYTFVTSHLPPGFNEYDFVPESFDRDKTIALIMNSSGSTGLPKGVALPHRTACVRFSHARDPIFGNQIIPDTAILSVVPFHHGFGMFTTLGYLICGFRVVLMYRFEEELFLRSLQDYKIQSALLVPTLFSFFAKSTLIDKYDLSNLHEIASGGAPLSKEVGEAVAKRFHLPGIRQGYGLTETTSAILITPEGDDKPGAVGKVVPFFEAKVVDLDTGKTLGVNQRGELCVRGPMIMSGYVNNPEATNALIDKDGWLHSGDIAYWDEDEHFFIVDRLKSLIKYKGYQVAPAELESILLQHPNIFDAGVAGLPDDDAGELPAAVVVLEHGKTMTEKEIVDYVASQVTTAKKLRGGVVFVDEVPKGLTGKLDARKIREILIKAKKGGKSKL
STAT1 activator: STAT1 signaling activators, primary screen, cell-based, HTS, luciferase reporter; NIH 3T3 STAT1-luciferase reporter, IFN-gamma, luminescence; 100% = IFN-gamma alone, no compound; activation (% of control), % at 5.5 µM; 2.6% of 200,000 active;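 active = activation above the screen-wide mean activation plus 3 SD, cut at about 130% in these data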;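 also: raw ratio to IFN-gamma control signal so 100% means no change and 0% no light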
STAT3 act: IL-6 driven STAT3 reporter potentiators, primary screen, U3A cells, luciferase, luminescence, MLSCN library; IL-6 STAT3-luciferase reporter; 100% = signal with IL-6 EC80 alone; activation (% of control), % at 5.6 µM; 0.91% of 190,000 active; AID 871, 2007;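 active = activation above the screen-wide mean of compound activation plus 3 SD, cut at about 130% in these data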;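 also: 0% = background luminescence of wells with medium and substrate only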
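Assay system – human STAT1-deficient U3A cells with stable STAT3-luciferase reporter · Also added – IL-6 (33 ng/mL) · Schedule – compound 1 h, then IL-6 6 h at 37 °C · Technique – reporter luminescence signal · Evaluation – % activation versus median of IL-6-stimulated wells · Benchmarks – IL-6-only wells as 100% reference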
FLuc act counter: FLuc activators, initial screening, artefact control for FLuc-dependent activation tests, biochemical, ATPlite luminescence | Luciferin 4-monooxygenase (Photinus pyralis), P08659 | ATPlite luciferase biochemical, 10 min; 0 = ATP-free wells, 1 = DMSO control | activation factor at 10 µM | 200,000 tested, under 10 active | AID 1027, 2008;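 active = luciferase activation factor, scaled between plate controls, of at least 2 with compound at 10 µM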
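System: luciferase plus luciferin reagent, cell-free; medium: PBS as buffer for the ATP substrate; dosing: test compounds dosed from 2 mM stocks in 100% DMSO; timing: 10 min post-reagent at room temperature; measured by: luminescence measurement of luciferase light output; evaluation: luciferase activation, seen as luminescence increase over controls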
* = called active by the depositor; nt = no result given. An excerpt weighted towards active compounds, which were near 4.9% of everything screened.

SMILES | STAT3 inh | STAT1 inh | FLuc inh counter | STAT1 activator | STAT3 act | FLuc act counter
O=C(c1ccc(Cl)cc1)c1cnc(Nc2ccccc2Cl)s1 | -9 | -51 | 58* | 145* | 108 | 0.4
Cc1ccc(Nc2ncccc2C(N)=O)cc1[N+](=O)[O-] | 2 | -47 | -4 | 141* | 99 | 1
Cc1nnc(SCC(=O)Nc2nsc(-c3ccc(C(C)(C)C)cc3)n2)s1 | 0 | -46 | 11 | 141* | 108 | 0.9
O=C(Nc1ccccc1)N1CCc2ccccc2C1 | -31 | -24 | 29 | 122 | 130 | 0.7
O=C(O)c1cccc(COc2ccc(CO)cc2Cl)c1 | nt | nt | 85* | nt | nt | 0.2
CC(C)n1cnc2cc(NCc3ccco3)ccc21 | 6 | -16 | 58* | 114 | 97 | 0.4
Cn1c(N=Nc2ccc(N3CCOCC3)cc2)[n+](C)c2ccccc21 | 15 | -22 | 59* | 120 | 91 | 0.4
Cc1cc(S(=O)(=O)NCc2ccccc2)ccc1OCC(=O)NCC1CCCO1 (stereo not drawn) | 2 | 3 | -4 | 95 | 100 | 1
O=C1C(Nc2ccc(O)cc2)=C/C(=N/S(=O)(=O)c2cccs2)c2ccccc21 | 86* | 90* | 14 | 15 | 26 | 0.9
CCOC(=O)C1=NN(c2ccccc2C)C2=NC(C)=C(C(=O)OC)C(c3cccc(OC)c3)N12 (stereo not drawn) | -4 | 0 | 1 | 100 | 104 | 1
Cc1ccc(OCC(=O)Nc2ccc(N3CCN(S(C)(=O)=O)CC3)cc2)c(C)c1 | -3 | -5 | -5 | 103 | 104 | 1.1
CCn1ncc(/C=C/C(=O)c2ccccc2)c1C | -17 | -35 | 82* | 133* | 113 | 0.2
CC1=C(C)CC(C(=O)NNC(=O)c2csc(C)c2C)C(C(=O)O)C1 (stereo not drawn) | 16 | -5 | -7 | 104 | 89 | 1.1
Cc1ccc(Nc2cnn(C34CC5CC(CC(CC(=O)O)(C5)C3)C4)c(=O)c2Cl)c(Cl)c1 | -12 | -11 | -3 | 109 | 111 | 1
CC1CCN(Cc2nc(-c3ccccc3)no2)CC1 | -1 | -46 | nt | 142* | 104 | nt
Cc1ccc(NCCC(=O)c2cccs2)cc1C | -4 | -49 | 38 | 143* | 107 | 0.6
COC(=O)c1c(-c2ccc(F)cc2)csc1NC(=O)c1ccco1 | 1 | -57 | 14 | 146* | 100 | 0.9
CSc1ccc(/C=N/NC(=O)c2ccccc2Cl)cc1 | -12 | -36 | 9 | 133* | 116 | 0.9
Cc1ccc(Nc2nc(CSc3nnc(-c4ccncc4)n3C)cs2)cc1 | 38 | 6 | 90* | 94 | 70 | 0.1
CN1/C(=C\C(=O)COC(=O)c2ccc(O)c(O)c2)C(C)(C)c2ccccc21 | 6 | 11 | 4 | 89 | 96 | 1
COCCNC(=O)/C(C#N)=C/c1cc(C)n(-c2ccc(C)cc2)c1C | 7 | -48 | 72* | 145* | 99 | 0.3
COC(=O)c1cccc(Cn2c(Cl)c(/C=N/NC(=O)c3ccccc3Cl)sc2=O)c1 | 5 | 8 | -8 | 92 | 100 | 1.1
c1ccc2oc(CCc3nc4ccccc4o3)nc2c1 | nt | nt | 1 | nt | nt | 1
CCOC(=O)c1c(C)[nH]c(C(=O)Nc2ccc3c(c2)OCO3)c1C | 10 | -45 | 25 | 141* | 96 | 0.8
COc1cnc(-c2ccccc2)nc1Oc1ccc(Cl)cc1C | -2 | 0 | -1 | 100 | 105 | 1
SMILES | STAT3 inh | STAT1 inh | FLuc inh counter | STAT1 activator | STAT3 act | FLuc act counter
O=C(Nc1ccc(Cl)cn1)Nc1ccc(Cl)cn1 | 24 | -6 | -3 | 105 | 82 | 1
CCCC(=O)Nc1nc2ccc3nc(C)sc3c2s1 | 26 | -28 | -7 | 125 | 81 | 1.1
CCc1nnc(NC(=S)Nc2ccccc2)s1 | 16 | -36 | 18 | 132* | 89 | 0.8
COc1ccc(N2C(=O)CSC2c2ccccc2[N+](=O)[O-])cc1 (stereo not drawn) | 4 | 0 | -3 | 100 | 105 | 1
COc1ccccc1NC(=O)C1=C(C)NC(=O)NC1c1cccs1 (stereo not drawn) | 4 | 1 | -4 | 98 | 99 | 1
Cc1cc(C(=O)NC2=NCCS2)cs1 | -2 | -28 | 35 | 126 | 102 | 0.7
CCOC(=O)c1[nH]c2ccccc2c1NC(=O)C(CC)CC | 9 | -2 | -9 | 102 | 96 | 1.1
COc1ccc(/C=C2\SC(=S)N(CCCC(=O)Nc3ccccn3)C2=O)cc1OC | 6 | 10 | -2 | 91 | 97 | 1
C/C(CC(=O)Nc1ccccn1)=N\NC(=O)C(=O)Nc1cccc(C)c1 | 9 | 3 | -7 | 97 | 99 | 1.1
CCCCC(=O)Nc1nnc(-c2ccco2)o1 | -3 | -7 | 6 | 107 | 104 | 0.9
COc1ccc(NC(=O)CSc2ccc3nnc(-c4cccnc4)n3n2)c(OC)c1 | 8 | -3 | 3 | 101 | 102 | 1
Cc1cc(N/N=C/c2ccccc2Cl)nc(NCc2ccccc2)n1 | 5 | 0 | 60* | 100 | 92 | 0.4
Cc1ccc(/C=C/c2nc3ccccc3s2)s1 | 70* | 44* | 91* | 60 | 43 | 0.1
O=C(COc1ccccc1Cl)Nc1ccc(CN2CCCCC2)cc1 | 3 | -6 | -3 | 104 | 99 | 1
CCOc1ccc(OCc2cccc(C(=O)N3CCCCCC3)c2)cc1 | 80* | 71* | 67* | 34 | 33 | 0.3
Cc1ccccc1-n1c(C)cc(/C=C(\C#N)C(=O)NCC2CCCO2)c1C (stereo not drawn) | -27 | -56 | 75* | 149* | 123 | 0.2
C=CCOC(=O)c1[nH]c2c(c1C)C(=O)CC(c1cc(OC)c(OC)c(OC)c1)C2 (stereo not drawn) | 46* | 42* | -8 | 61 | 63 | 1.1
Nc1c(N)c2ccccc2oc1=O | -21 | -6 | 2 | 106 | 119 | 1
Cn1c(NC(=O)c2cccnc2)nc2ccccc21 | 6 | -52 | 21 | 148* | 99 | 0.8
Cn1cccc1/C=C1\Cc2ccccc2C1=O | 1 | -44 | 58* | 140* | 101 | 0.4
CCOC(=O)c1ccc(COC(=O)c2ccc(-c3nnc(-c4ccccc4)o3)cc2)o1 | -16 | -32 | nt | 130* | 117 | nt
OCc1cn(-c2ccccc2)nc1-c1ccc2c(c1)OCCO2 | -10 | -58 | 2 | 144* | 108 | 1
